Results reported in publication PMC4981430 (Neuropharmacology, 2016).
Read-outs that look alike come from different tables or passages of the source.

Key:
α5β2γ2 GABAARs = α5β2γ2 GABAARs (Rattus norvegicus, UniProt P18508+P19969); experiment: Whole-cell patch-clamp, potentiation of GABA; type: cell-based; settings: for Emax: HEK293, read-out: Electrophysiology Emax (potentiation)
[1] = test system: α1β2γ2, α2β3γ2, α3β3γ2 and α5β2γ2 GABAARs; experiment: Whole-cell patch-clamp in HEK293 cells, statements across the GABAAR subtypes; type: cell-based, rat; settings: up to 3 μM for DZP, and 20 μM for CBZ and NDMC
[2] = test system: CCI model of neuropathic pain, mechanical hyperalgesia; experiment: Mechanical hyperalgesia; type: in vivo, mouse; settings: GABAAR α1(H→R) point-mutated mice, von-Frey filament stimulation, p.o.
How it was run: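 Left sciatic nerve constricted proximal to the trifurcation with three loose 5-0 silk ligatures. Mice 7–10 weeks old, both sexes, wild-type or α1(H→R) point-mutated, tested blinded 7–14 days later. Dosing p.o. as a suspension in 0.9% saline/1% Tween80. Paw withdrawal threshold measured with electronic von Frey filament #7, 3–4 readings per time point. Expressed as %MPE using pre-CCI and pre-drug thresholds.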

α1β2γ2 GABAARs [3] = molecular target: T1, α1β2γ2 GABAARs (Rattus norvegicus, UniProt P18508+P62813); experiment: Whole-cell patch-clamp, potentiation of GABA; type: cell-based; settings: for Emax: HEK293, read-out: Electrophysiology Emax (potentiation)
α2β3γ2 GABAARs [4] = molecular target: T2, α2β3γ2 GABAARs (Rattus norvegicus, UniProt P18508+P23576); experiment: Whole-cell patch-clamp, potentiation of GABA; type: cell-based; settings: for Emax: HEK293, read-out: Electrophysiology Emax (potentiation)
α3β3γ2 GABAARs = α3β3γ2 GABAARs (Rattus norvegicus, UniProt P18508+P20236); experiment: Whole-cell patch-clamp, potentiation of GABA; type: cell-based
[5] = test system: locomotor activity of mice; experiment: Locomotor activity in the open field test; type: in vivo, mouse
[6] = test system: recombinant α2β3γ2 GABAARs; settings: cited from earlier work; for Potentiation of recombinant α2β3γ2 GABAARs, relative to chlordiazepoxide: % of that of chlordiazepoxide, ref Atack et al.
α1β2γ2 GABAARs [7] = molecular target: T1, α1β2γ2 GABAARs; experiment: [3H]flunitrazepam binding to membranes of transfected HEK293 cells, α1β2γ2
human GABAARs = human GABAARs in Xenopus laevis oocytes; ref Hammer et al., 2015; cited from earlier work
α2β3γ2 GABAARs [8] = molecular target: T2, α2β3γ2 GABAARs; experiment: [3H]flunitrazepam binding to membranes of transfected HEK293 cells, α2β3γ2

α5β2γ2 GABAARs, sequence (P19969 32-464 limits assumed): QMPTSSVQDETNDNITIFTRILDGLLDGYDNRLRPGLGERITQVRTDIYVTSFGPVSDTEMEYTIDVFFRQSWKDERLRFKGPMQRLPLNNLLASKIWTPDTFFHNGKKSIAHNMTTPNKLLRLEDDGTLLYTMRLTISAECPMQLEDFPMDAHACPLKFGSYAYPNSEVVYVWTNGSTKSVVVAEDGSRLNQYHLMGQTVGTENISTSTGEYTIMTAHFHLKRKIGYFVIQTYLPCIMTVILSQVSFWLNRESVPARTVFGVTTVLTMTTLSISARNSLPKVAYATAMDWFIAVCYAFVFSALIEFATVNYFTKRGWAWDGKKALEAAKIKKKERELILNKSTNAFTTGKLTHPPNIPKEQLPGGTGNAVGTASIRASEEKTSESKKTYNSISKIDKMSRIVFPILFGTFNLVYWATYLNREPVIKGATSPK
α5β2γ2 GABAARs, sequence (P63138 25-474 partner limits assumed): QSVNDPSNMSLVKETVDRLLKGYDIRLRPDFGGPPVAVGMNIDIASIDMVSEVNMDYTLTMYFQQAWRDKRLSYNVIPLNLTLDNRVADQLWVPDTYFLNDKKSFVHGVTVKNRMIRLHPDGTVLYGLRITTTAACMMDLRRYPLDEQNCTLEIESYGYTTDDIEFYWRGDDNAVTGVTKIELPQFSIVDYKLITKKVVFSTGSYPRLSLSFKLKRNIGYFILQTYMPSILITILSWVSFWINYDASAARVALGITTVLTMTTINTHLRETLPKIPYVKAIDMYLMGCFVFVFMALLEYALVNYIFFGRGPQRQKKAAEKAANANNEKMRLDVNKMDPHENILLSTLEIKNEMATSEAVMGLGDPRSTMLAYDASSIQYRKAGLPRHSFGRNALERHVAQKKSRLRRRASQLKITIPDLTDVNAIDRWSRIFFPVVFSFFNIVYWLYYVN
α5β2γ2 GABAARs, sequence (P18508 39-466): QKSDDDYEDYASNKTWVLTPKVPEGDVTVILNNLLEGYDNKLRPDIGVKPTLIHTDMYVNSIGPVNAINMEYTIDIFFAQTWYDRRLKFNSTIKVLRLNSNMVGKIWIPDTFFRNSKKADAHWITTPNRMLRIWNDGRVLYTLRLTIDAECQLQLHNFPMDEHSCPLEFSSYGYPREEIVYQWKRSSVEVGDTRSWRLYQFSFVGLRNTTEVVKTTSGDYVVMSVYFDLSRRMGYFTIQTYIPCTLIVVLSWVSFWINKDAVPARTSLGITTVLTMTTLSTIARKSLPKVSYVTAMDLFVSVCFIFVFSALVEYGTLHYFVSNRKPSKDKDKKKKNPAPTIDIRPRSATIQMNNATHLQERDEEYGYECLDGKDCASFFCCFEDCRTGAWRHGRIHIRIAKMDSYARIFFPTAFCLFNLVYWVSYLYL
T2 sequence (P23576 29-451): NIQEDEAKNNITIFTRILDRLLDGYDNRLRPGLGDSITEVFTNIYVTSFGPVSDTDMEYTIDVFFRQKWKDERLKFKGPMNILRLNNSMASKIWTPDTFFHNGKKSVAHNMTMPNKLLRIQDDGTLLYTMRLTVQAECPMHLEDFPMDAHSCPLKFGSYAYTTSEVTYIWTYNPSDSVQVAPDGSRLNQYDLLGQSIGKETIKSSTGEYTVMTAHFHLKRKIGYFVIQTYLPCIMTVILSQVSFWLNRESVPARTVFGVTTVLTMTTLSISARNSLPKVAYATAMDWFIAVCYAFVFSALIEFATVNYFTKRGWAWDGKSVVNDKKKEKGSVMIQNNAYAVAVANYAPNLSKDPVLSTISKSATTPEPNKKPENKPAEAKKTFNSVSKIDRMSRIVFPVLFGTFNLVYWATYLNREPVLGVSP
T2 sequence (P63079 26-473 partner): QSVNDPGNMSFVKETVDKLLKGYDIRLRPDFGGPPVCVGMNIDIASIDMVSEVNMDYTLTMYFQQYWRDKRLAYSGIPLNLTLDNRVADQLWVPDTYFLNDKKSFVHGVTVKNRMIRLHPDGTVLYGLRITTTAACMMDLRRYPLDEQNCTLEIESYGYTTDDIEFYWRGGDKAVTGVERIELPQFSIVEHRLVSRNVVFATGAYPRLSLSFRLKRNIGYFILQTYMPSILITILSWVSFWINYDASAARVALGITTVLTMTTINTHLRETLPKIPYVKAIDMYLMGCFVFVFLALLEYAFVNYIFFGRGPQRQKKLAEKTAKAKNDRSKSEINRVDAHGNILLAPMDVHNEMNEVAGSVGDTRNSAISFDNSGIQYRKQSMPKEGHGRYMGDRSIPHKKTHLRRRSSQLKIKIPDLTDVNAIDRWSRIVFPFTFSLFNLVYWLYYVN
T2 sequence (P18508 39-466): as the sequence (P18508 39-466) above
T1 sequence (P62813 28-455): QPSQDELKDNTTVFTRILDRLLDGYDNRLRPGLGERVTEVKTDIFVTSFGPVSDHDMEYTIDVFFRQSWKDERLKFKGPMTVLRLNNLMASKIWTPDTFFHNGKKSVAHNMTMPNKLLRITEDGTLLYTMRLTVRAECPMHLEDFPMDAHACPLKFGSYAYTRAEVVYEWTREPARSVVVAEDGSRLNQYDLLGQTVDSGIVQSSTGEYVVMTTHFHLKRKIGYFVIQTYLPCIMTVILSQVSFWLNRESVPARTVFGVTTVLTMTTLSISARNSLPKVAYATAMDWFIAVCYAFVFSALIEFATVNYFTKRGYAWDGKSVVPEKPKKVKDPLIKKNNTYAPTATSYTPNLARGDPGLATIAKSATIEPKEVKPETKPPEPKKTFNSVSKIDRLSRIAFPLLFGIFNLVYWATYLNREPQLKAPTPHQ
T1 sequence (P63138 25-474 partner limits assumed): as the sequence (P63138 25-474 partner limits assumed) above
T1 sequence (P18508 39-466): as the sequence (P18508 39-466) above
α3β3γ2 GABAARs, sequence (P20236 29-493): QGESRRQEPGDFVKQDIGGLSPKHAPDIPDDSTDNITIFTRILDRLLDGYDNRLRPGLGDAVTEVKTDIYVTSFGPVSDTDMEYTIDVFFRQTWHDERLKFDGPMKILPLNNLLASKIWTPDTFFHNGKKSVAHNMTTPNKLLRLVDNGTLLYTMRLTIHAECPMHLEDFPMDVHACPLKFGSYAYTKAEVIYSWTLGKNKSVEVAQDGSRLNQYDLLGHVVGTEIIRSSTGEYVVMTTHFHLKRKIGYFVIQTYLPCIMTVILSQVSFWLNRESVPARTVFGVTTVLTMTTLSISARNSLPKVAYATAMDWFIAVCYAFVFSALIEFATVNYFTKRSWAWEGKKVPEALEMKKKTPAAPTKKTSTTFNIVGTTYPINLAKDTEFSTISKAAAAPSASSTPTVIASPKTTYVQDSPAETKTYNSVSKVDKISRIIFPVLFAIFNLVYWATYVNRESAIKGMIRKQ
α3β3γ2 GABAARs, sequence (P63079 26-473 partner): as the sequence (P63079 26-473 partner) above
α3β3γ2 GABAARs, sequence (P18508 39-466): as the sequence (P18508 39-466) above

With CN1C(=O)CN=C(c2ccccc2)c2cc(Cl)ccc21 [DZP, diazepam] the Emax (α5β2γ2 GABAARs) was 100 ± 6.4%, the “Direct activation of GABAAR currents” value [1] was “did not directly activate GABAAR currents” and the ED50 antihyperalgesia [2] was 3.4 ± 1.3 mg/kg. The Emax (α1β2γ2 GABAARs [3]) was 141 ± 17%, the Emax (α2β3γ2 GABAARs [4]) was 123 ± 11% and the “Electrophysiology Emax (potentiation)” value (α3β3γ2 GABAARs; α3β3γ2, GABA at EC10, mean ± SD) was 227 ± 15%. For the same molecule, the “Dose at which reduction in locomotor activity reached statistical significance” value ([5]; 129X1/SvJ mice, p.o., 72-120 min) was at least 10 mg/kg, the “Effect on locomotor activity” value ([5]; C57BL/6J mice, 3, 10 and 30 mg kg−1 p.o., 72-120 min) was “dose-dependent reduction in locomotor activity” and the “Dose at which reduction in locomotor activity reached statistical significance” value ([5]; C57BL/6J mice, p.o., 72-120 min) was 1 mg/kg. For the same molecule, the “Effect on locomotor activity in HRRR mice” value ([5]; HRRR triple point-mutated mice (only α1GABAARs BDZ-sensitive), 3–10 mg kg−1 p.o.) was “completely suppressed”, the “Effect on locomotor activity in RHRR mice” value ([5]; RHRR triple point-mutated mice (only α2GABAARs BDZ-sensitive), p.o.) was “increased locomotion” and the “Dose reducing locomotor activity in RRRR mice” value ([5]; quadruple point-mutated RRRR mice, p.o.) was at least 30 mg/kg. It also gave an ED50 sedation ([5]; triple (H→R) point-mutated mice, only α1GABAARs BDZ-sensitive, p.o.) of 0.59 ± 0.08 mg/kg.

In the case of CC(C)(O)c1cnn2c(-c3ccc(F)c(-c4c(F)cccc4C#N)c3)cnc2n1 [TPA023B], the “Potentiation of recombinant α2β3γ2 GABAARs, relative to chlordiazepoxide” value [6]; 2011 is listed as 38%.

In the case of Cn1ncnc1COc1nn2c(-c3cc(F)ccc3F)nnc2cc1C(C)(C)C [L-838,417], the “Potentiation of recombinant α2β3γ2 GABAARs” value ([6]; ref McKernan et al., 2000) is listed as “about 40%”.

Work on CN1C(=O)CC(=O)N(c2ccccc2)c2cc(Cl)ccc21 [CBZ, clobazam] yielded an EC50 (α5β2γ2 GABAARs) of 0.5 ± 0.12 µM, an Emax (α5β2γ2 GABAARs) of 157 ± 11% and an IC50 (α1β2γ2 GABAARs [7]) of 0.43 ± 0.13 µM. For the same molecule, the “Direct activation of GABAAR currents” value [1] was “did not directly activate GABAAR currents”, the EC50 (α1β2γ2 GABAARs [3]) was 0.61 ± 0.2 µM and the Emax (α1β2γ2 GABAARs [3]) was 171 ± 17%. It also gave an EC50 (α2β3γ2 GABAARs [4]) of 0.39 ± 0.19 µM, an Emax (α2β3γ2 GABAARs [4]) of 134 ± 16% and a α2/α1 selectivity (α2β3γ2 GABAARs [4]; determined as Emax(α2)/Emax(α1)) of 0.78 ± 0.12. For the same molecule, the EC50 (α3β3γ2 GABAARs) was 1.1 ± 0.32 µM, the α2/α1 selectivity ratio (human GABAARs) was 1.02 ± 0.05 and the IC50 (α2β3γ2 GABAARs [8]) was 0.39 ± 0.08 µM.

For CCn1ncnc1COc1nn2c(-c3ccccc3F)nnc2cc1C(C)(C)C [TPA023, 7-(1,1-Dimethylethyl)-6-(2-ethyl-2H-1,2,4-triazol-3-ylmethoxy)-3-(2-fluor ophenyl)-1,2,4-triazolo[4,3-b]pyridazine], the “Potentiation of recombinant α2β3γ2 GABAARs, relative to chlordiazepoxide” value [6]; 2006 is listed as 11%.
